# Experimental data: ChEMBL document CHEMBL2390911, “Synthesis and structure-activity relationships of 2-amino-3-carboxy-4-phenylthiophenes as novel atypical protein kinase C inhibitors” (Bioorg Med Chem Lett, 2013)
# Assays:
# [1] = Inhibition of atypical PKCzeta in bovine retinal endothelial cells assessed as TNFalpha/VEGF-induced endothelial permeability preincubated for 30 mins followed by TNFalpha induction for 1 hr and VEGF induction for 30 mins measured every 30 mins for 4 hrs by Transwell assay; type: cell-based; details: Bos taurus, Endothelial cell
# Summary of the method: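 Retinal endothelial monolayers were given a 5-point compound dose-response, then VEGF/TNF was added for 1.5 h. Flux of 70kDa RITC-dextran across the monolayer was the read-out. Data are the mean of at least n≥8, repeated in independent experiments. EC50 was derived from a variable-slope dose-response fit.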
# [2] = molecular target: T1, Protein kinase C zeta type (Homo sapiens, UniProt Q05513); experiment: Inhibition of atypical PKCzeta in HEK293 cells assessed as TNF-induced NFkappaB activation incubated for 3 hrs prior to TNF induction measured after 5 hrs by bright-glo luciferase reporter gene assay; type: cell-based
# T1 sequence (Q05513 whole entry): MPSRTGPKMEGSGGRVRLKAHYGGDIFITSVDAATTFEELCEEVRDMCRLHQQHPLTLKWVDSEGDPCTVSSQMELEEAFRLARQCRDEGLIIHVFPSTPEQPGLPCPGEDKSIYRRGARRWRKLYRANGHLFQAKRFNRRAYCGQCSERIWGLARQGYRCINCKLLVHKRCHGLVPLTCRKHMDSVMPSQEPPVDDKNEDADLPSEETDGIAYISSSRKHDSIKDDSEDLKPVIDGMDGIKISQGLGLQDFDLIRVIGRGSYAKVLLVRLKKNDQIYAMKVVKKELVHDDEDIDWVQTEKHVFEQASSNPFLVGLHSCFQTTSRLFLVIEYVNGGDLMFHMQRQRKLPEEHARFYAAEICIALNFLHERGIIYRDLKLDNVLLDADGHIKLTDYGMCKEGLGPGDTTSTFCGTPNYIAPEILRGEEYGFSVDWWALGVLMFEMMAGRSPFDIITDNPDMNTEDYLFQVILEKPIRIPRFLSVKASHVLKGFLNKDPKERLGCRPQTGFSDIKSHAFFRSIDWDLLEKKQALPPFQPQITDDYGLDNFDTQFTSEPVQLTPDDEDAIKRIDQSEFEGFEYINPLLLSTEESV
# [3] = molecular target: Voltage-gated inwardly rectifying potassium channel KCNH2 (Homo sapiens, UniProt Q12809); experiment: Inhibition of human ERG
# Voltage-gated inwardly rectifying potassium channel KCNH2, sequence (Q12809 whole entry): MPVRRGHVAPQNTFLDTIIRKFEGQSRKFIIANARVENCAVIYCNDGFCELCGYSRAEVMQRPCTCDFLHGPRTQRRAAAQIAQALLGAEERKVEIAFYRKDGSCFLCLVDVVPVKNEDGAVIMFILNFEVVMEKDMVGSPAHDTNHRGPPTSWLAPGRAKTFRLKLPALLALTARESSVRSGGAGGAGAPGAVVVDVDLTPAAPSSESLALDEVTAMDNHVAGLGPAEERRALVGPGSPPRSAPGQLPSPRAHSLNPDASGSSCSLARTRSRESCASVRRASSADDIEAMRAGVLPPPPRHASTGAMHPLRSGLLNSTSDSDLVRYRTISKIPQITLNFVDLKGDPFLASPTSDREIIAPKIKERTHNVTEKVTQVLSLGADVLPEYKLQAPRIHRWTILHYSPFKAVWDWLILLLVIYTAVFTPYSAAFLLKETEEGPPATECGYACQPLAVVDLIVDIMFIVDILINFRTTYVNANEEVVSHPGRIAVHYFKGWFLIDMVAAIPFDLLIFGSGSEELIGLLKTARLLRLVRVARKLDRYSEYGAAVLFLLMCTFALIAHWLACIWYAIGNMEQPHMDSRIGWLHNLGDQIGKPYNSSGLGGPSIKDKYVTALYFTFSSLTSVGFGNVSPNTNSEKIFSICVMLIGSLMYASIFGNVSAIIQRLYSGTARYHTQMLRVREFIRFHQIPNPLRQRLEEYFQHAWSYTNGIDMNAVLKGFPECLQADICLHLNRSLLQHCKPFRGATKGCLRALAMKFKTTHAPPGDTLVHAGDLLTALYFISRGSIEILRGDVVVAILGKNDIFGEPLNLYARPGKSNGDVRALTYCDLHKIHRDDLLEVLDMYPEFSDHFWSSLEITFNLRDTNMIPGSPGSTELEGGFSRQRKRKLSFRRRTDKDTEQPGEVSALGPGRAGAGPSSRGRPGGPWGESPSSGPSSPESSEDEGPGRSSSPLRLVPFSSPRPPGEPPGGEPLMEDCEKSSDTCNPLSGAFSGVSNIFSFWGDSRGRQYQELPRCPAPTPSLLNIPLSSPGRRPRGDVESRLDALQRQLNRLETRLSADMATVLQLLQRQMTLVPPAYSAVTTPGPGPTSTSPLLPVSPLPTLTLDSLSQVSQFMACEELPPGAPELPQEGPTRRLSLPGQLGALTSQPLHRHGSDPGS
# [4] = molecular target: T1, Protein kinase C zeta type; experiment: Inhibition of atypical PKCzeta (unknown origin) using CREBtide as substrate incubated for 1 hr measured every 2.5 mins by ADP Quest assay
# [5] = molecular target: T2, Protein kinase C iota type (Homo sapiens, UniProt P41743); experiment: Inhibition of atypical PKCiota (unknown origin) using CREBtide as substrate incubated for 1 hr measured every 2.5 mins by ADP Quest assay
# T2 sequence (P41743 whole entry): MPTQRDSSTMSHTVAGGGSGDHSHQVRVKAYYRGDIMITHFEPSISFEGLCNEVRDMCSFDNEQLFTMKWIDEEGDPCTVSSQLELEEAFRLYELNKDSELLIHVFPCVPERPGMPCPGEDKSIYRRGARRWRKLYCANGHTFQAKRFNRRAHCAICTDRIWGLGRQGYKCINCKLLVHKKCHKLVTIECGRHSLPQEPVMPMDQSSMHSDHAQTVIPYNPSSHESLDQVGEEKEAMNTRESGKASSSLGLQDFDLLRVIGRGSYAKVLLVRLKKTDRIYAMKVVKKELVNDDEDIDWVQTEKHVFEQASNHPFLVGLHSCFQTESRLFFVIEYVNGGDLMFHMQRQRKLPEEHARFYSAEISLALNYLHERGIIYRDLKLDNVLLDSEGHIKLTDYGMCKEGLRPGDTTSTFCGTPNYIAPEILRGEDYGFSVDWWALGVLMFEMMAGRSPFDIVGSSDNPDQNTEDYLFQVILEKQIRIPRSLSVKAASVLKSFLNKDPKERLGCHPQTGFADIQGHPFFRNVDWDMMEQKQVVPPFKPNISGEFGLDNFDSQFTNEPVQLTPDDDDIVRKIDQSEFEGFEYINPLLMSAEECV
SMILES,EC50 [1] [µM],EC50 [2] [µM],IC50 [3] [µM],IC50 [4] [µM],IC50 [5] [µM]
O=C(c1ccc(Nc2nccc(-c3cc4ccccc4s3)n2)cc1)N1CCC(N2CCCC2)CC1,0.001,0.003,–,–,–
COc1ccc(-c2csc(N)c2C(=O)OC(C)C)cc1OC,–,–,> 10,–,–
COc1ccc(-c2csc(N)c2C(=O)OCc2ccccc2)cc1OC,–,0.002,–,6,–
COc1cccc(COC(=O)c2c(-c3ccc(OC)c(OC)c3)csc2N)c1,> 0.1,0.001,1,–,0.9
CCOC(=O)c1c(-c2ccc(N)cc2)csc1N,0.27,0.001,–,2,–
CCOC(=O)c1c(-c2ccc(N(C)C)cc2)csc1N,0.28,–,> 10,–,0.9
CCOC(=O)c1c(-c2ccc3c(c2)OCO3)csc1N,0.02,0.002,–,2,2
CCOC(=O)c1c(-c2ccc(OC)cc2F)csc1N,–,0.01,–,4,–
